Results from different studies.
Medium: Caco-2

| Structure (SMILES) | setting | endpoint | value |
| --- | --- | --- | --- |
| COC(=O)N[C@H](C(=O)NN(CCC[C@@]1(Cc2ccccc2)C(=O)N([C@H]2c3ccccc3C[C@H]2O)C[C@H]1O)Cc1ccc(Br)cc1)C(C)(C)C | 10 µM, 1 h, pH 7.4 | Papp A→B | > 20 ×10⁻⁶ cm/s |
| COc1cc2c(c(OC)c1OC)-c1ccc(OC)c(=O)cc1[C@@H](NC(C)=O)CC2 |  | Papp B→A | 4.9 ×10⁻⁶ cm/s |
| C[C@]12C[C@@H](O)[C@H]3[C@@H](CC[C@]4(O)C[C@@H](O)C[C@@H](O)[C@]34CO)[C@@]1(O)CC[C@@H]2c1cn(Cc2ccccc2)nn1 | 40 min, pH 6.5 | Papp B→A | 0.14 ×10⁻⁶ cm/s |
| N=c1c2c(-c3ccccc3)c(-c3ccccc3)n(Cc3ccccc3)c2ncn1[C@H]1CC[C@H](O)CC1 | 3 µM, 2 h, pH 7.4 | Papp B→A | 2 ×10⁻⁶ cm/s |
| CC(C)NCC(O)COc1cccc2ccccc12 (stereo not shown) | 1 h, pH 7.4 | Papp A→B | 21.8 ×10⁻⁶ cm/s |
| NC[C@H]1O[C@@H](O[C@@H]([C@H](NCCCC(=O)NCc2ccc(N3CCC(Oc4ccc(OC(F)(F)F)cc4)CC3)cc2)C(N)=O)[C@H]2O[C@@H](n3ccc(=O)[nH]c3=O)C(O)C2O)[C@H](O)[C@@H]1O (stereo partly shown) |  | Papp | < 1 ×10⁻⁶ cm/s |
| C/N=c1\nc(-c2ccccc2)n(-c2ccccc2)s1 | 20 µM, 95 min | Papp B→A | 37.4 ×10⁻⁶ cm/s |
| C=C(CCC=C(C)C)[C@H]1CC[C@]2(C)[C@@H]1[C@H](O)C[C@@H]1[C@@]3(C)C[C@@H](O)[C@H](O[C@@H]4O[C@H](CO)[C@@H](O)[C@H](O)[C@H]4O[C@@H]4O[C@H](CO)[C@@H](O)[C@H](O)[C@H]4O)C(C)(C)[C@@H]3CC[C@]12C | 1 mg/mL, pH 7.4 | Papp | 3.56 ×10⁻⁶ cm/s |
| C[C@H]1O[C@@H](O[C@H]2[C@@H](O)C[C@H](O[C@H]3[C@@H](O)C[C@H](O[C@H]4CC[C@@]5(C)[C@H](CC[C@@H]6[C@@H]5C[C@@H](O)[C@]5(C)[C@@H](C7=CC(=O)OC7)CC[C@]65O)C4)O[C@@H]3C)O[C@@H]2C)C[C@H](O)[C@@H]1O | 10 µM, 1 h, pH 7.4 | Papp B→A | 22.8 ×10⁻⁶ cm/s |
| C=CCc1ccc(O)c(-c2cc(CC=C)ccc2O)c1 | 0.05 mg/mL, 4 h, pH 7.4 | Papp A→B | 9 ×10⁻⁶ cm/s |
| O=C(CCCN1CCC2(CC1)C(=O)NCN2c1ccccc1)N(CC1CCCCC1)c1ccccc1 |  | Papp A→B | 2.83 ×10⁻⁶ cm/s |
| CC[C@@]1(O)C(=O)OCc2c1cc1n(c2=O)Cc2cc3ccccc3nc2-1 | 105 min | Papp B→A | ~3.5 ×10⁻⁶ cm/s |
| COc1ccc2c(c1)[C@]13CCCC[C@@H]1[C@H](C2)N(C)CC3 | 10 µM, pH 6.5 | Papp B→A | 69.6 ×10⁻⁶ cm/s |
